Results: ChEMBL document CHEMBL1157197, “Design, synthesis and trypanocidal activity of lead compounds based on inhibitors of parasite glycolysis” (Bioorg Med Chem, 2008)

Legend:
Trypanosoma brucei = test: Antiparasitic activity against Trypanosoma brucei strain 427; format: functional; settings: read-out: ED50 (the source's name)
Summary of the method: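 Cultured bloodstream-form Trypanosoma brucei brucei strain 427 exposed to compounds in vitro; ED50 reported.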

[1] = target: T1, ATP-dependent 6-phosphofructokinase (Trypanosoma brucei) (UniProt O15648); test: Inhibition of Trypanosoma brucei phosphofructokinase assessed as enzyme residual activity at 1 mM
T1 sequence (whole entry): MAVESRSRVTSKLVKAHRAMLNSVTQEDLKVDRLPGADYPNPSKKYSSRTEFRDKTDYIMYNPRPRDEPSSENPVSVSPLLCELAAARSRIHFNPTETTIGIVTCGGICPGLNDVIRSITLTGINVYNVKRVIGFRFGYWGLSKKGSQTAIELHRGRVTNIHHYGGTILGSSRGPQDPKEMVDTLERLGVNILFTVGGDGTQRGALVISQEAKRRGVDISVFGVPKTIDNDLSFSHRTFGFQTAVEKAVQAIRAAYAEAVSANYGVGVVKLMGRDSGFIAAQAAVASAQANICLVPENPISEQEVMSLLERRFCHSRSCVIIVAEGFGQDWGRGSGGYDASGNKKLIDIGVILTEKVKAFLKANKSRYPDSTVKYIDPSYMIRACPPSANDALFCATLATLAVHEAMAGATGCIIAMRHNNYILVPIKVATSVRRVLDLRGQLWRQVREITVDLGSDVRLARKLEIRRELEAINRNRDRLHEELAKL

[2] = target: T2, ATP-dependent 6-phosphofructokinase (Trypanosoma brucei, UniProt O15648); test: Inhibition of Trypanosoma brucei phosphofructokinase
T2 sequence (O15648 whole entry): T1 sequence (whole entry)

[3] = target: T3, Pyruvate kinase (Leishmania mexicana) (UniProt Q27686); test: Inhibition of Leishmania mexicana pyruvate kinase assessed as enzyme residual activity at 5 mM
T3 sequence (whole entry): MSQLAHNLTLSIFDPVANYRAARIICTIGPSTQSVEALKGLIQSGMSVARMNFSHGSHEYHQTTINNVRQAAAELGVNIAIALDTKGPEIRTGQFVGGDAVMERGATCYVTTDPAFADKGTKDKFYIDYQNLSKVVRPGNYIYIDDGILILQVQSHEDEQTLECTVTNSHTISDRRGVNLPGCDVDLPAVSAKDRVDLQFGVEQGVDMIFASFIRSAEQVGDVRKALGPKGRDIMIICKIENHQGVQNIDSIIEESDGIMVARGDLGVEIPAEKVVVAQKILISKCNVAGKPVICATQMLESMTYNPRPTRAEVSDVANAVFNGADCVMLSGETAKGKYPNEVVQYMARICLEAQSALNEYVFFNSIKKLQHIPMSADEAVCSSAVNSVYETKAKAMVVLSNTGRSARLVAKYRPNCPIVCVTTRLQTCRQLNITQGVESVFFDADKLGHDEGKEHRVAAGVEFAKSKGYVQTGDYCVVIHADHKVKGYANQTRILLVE

[4] = target: T1, ATP-dependent 6-phosphofructokinase (Trypanosoma brucei); test: Inhibition of Trypanosoma brucei phosphofructokinase assessed as enzyme residual activity at 5 mM

Row | Compound | EC50 (Trypanosoma brucei) [µM] | Activity [1] [%] | IC50 [2] [µM] | Activity [3] [%] | Activity [4] [%]
1 | C=CCNC(=O)[C@H]1O[C@H](CNCc2ccc(Cl)c(Cl)c2)[C@@H](O)[C@@H]1O | 110 | 2 | 50 | – | –
2 | O=C(NCc1ccc(Cl)c(Cl)c1)[C@H]1O[C@H](CNCc2ccc(Cl)c(Cl)c2)[C@@H](O)[C@@H]1O | 30 | 0.9 | 23 | – | –
3 | O=C(NC1CCCCCC1)[C@H]1O[C@H](CNCc2ccc(Cl)c(Cl)c2)[C@@H](O)[C@@H]1O | 35 | 4.7 | 80 | 88.2 | –
4 | OC[C@H]1O[C@H](CNCc2ccc(Cl)c(Cl)c2)[C@@H](O)[C@@H]1O | 130 | – | 410 | 43 | 5
